Drawing on ChEMBL document CHEMBL2010640, “Perturbing pro-survival proteins using quinoxaline derivatives: a structure-activity relationship study” (Bioorg Med Chem, 2012), this text covers Activity and inhibition for ten compounds.

Active and inactive are the calls of the source. The calls are words filed in the database; no cut-off is given here.

Experiment [1] deals with HeLa. The experiment in a line: Induction of apoptosis in human HeLa cells overexpressing Bad3SA at 10 uM after 12 hrs by Hoechst staining. In kind it is functional, cell-based. The gist of the method: (§1)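 Doxycycline-inducible HeLa lines (Dox-GFP, Dox-Noxa, Dox-Bad3SA) induced with doxycycline (1 μg/mL) for 3 h, then treated for a further 12 h; ABT-737 tested at 1 μM, other compound at 10 μM, DMSO vehicle. Cells fixed and Hoechst-stained; condensed nuclei counted to give percent cell death.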

For experiment [2], the target named is Induced myeloid leukemia cell differentiation protein Mcl-1 (Homo sapiens) (UniProt Q07820). The experiment in a line: Inhibition of Mcl-1 in human HeLa cells overexpressing Bad3SA assessed as increase in caspase3/7 activity at 50 uM after 6 hrs by luminescence analysis. In kind it is cell-based. The gist of the method: (§2)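 Dox-Bad3SA HeLa cells (Bad3SA expressed under doxycycline control) exposed to compound for 6 h, with doxycycline or without it. Caspase 3/7 activity read as Caspase-Glo luminescence 1 h after adding reagent. Raw luminescence was normalized to alamarBlue fluorescence to correct for cell number.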
Induced myeloid leukemia cell differentiation protein Mcl-1 (Homo sapiens), sequence (Q07820 whole entry): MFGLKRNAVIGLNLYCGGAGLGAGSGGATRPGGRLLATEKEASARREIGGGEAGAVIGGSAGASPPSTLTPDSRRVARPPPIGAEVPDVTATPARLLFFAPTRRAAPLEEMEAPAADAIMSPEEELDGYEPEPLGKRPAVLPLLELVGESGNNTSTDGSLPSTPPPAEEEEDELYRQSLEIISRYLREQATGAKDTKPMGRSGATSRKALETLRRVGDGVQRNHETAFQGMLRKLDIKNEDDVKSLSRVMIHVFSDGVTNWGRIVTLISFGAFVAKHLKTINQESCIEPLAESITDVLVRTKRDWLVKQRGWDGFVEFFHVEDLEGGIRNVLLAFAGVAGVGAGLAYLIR

Experiment [3] shares this target. The experiment in a line: Inhibition of Mcl-1 in doxycyclin-stimulated human HeLa cells overexpressing Bad3SA assessed as increase in caspase3/7 activity at 50 uM after 6 hrs by luminescence analysis. It counts as cell-based. The essentials: as §2
The test system of experiment [4] is HeLa. The experiment in a line: Induction of apoptosis in human HeLa cells assessed as caspase activation at 1 to 10 uM by Hoechst staining. In kind it is functional, cell-based. The essentials:
(§3)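 HeLa cells, 2000 cells/well, treated 6 h (ABT-737 1 μM; other compounds 10 μM, alone or combined); Caspase-Glo 3/7 reagent added, luminescence read after 1 h, RLU normalized to alamarBlue fluorescence. Separately, cell death across doses of the combination scored by Hoechst staining.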

In experiment [5] the target is Bcl-2-like protein 1 (Homo sapiens) (UniProt Q07817). The experiment in a line: Induction of Bcl-xL-mediated apoptosis in doxycyclin-stimulated human HeLa cells overexpressing Noxa at 10 uM after 12 hrs by Hoechst staining. In kind it is cell-based. The essentials: as §1
Bcl-2-like protein 1 (Homo sapiens), sequence (Q07817 whole entry): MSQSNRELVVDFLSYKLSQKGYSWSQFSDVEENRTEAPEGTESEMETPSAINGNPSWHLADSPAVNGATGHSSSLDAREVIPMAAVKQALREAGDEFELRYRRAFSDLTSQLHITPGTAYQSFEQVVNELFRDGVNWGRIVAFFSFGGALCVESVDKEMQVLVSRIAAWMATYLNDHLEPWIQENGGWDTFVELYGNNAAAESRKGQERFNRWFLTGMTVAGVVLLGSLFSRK
Experiment [6] concerns HeLa. The experiment in a line: Induction of apoptosis in human HeLa cells assessed as decrease in Mcl-1 level after 12 hrs by Western blot analysis. On the technique in general: In western blotting, separated proteins are transferred to a membrane and probed.
For experiment [7], the system named is HeLa. Kind of experiment: Induction of apoptosis in human HeLa cells expressing Bcl-xL assessed as decrease in Mcl-1 level at 1 to 10 uM by Western blot analysis. It counts as functional, cell-based. As to conditions: TDE = time-dependent effect. The essentials:
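HeLa cells exposed to 1, 5 or 10 μM for 12 h (dose response), and Bcl-xL-overexpressing HeLa cells exposed to 10 μM for 3, 6 or 12 h (time course); lysates resolved by SDS-PAGE and blotted for Mcl-1, Bcl-xL and Bcl-2, actin as loading control, DMSO vehicle.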

Experiment [8] deals with Induced myeloid leukemia cell differentiation protein Mcl-1 (Homo sapiens) (UniProt Q07820). Kind of experiment: Induction of Mcl-1-mediated apoptosis in doxycyclin-stimulated human HeLa cells expressing GFP at 10 uM after 12 hrs by Hoechst staining. It counts as cell-based. The essentials: as §1
Experiment [9] has the same target. Kind of experiment: Induction of Mcl-1-mediated apoptosis in doxycyclin-stimulated human HeLa cells overexpressing Bad3SA at 10 uM after 12 hrs by Hoechst staining. It counts as cell-based. The essentials: as §1
Experiment [10] deals with HeLa. The experiment in a line: Induction of apoptosis in human HeLa cells assessed as decrease in XIAP expression at 10 uM by Western blot analysis. It counts as functional, cell-based. The essentials:
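HeLa cells treated 24 h, media and trypsinized cells pooled, lysed in RIPA buffer (pH 8.0); SDS-PAGE and Western blot for XIAP, α-tubulin as loading control.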

For experiment [11], the system named is HeLa. Kind of experiment: Induction of apoptosis in human HeLa cells assessed as caspase activation at 1 uM by Hoechst staining. It counts as functional, cell-based. The gist of the method: as §3

On to `O=C(Nc1cccc(Br)c1)Nc1ccc2nc(-c3ccco3)c(-c3ccco3)nc2c1`, for which the result with HeLa [1] was Active. The same measure, in the same setting: with `O=C(Nc1ccc2nc(-c3ccco3)c(-c3ccco3)nc2c1)Nc1ccccc1Br` the entry was “inactive”. In the case of `O=C(Nc1ccccc1)Nc1ccc2nccnc2c1`, the outcome with HeLa [1] was inactive.

Consider `O=C(Nc1ccc(Br)cc1)Nc1ccc2nc(-c3ccccc3)c(-c3ccccc3)nc2c1`, for which, in the experiment with HeLa [1], the result was Active. `O=C(Nc1ccc(Br)cc1)Nc1ccc2nc(-c3ccccn3)c(-c3ccccn3)nc2c1`: the outcome in the experiment with HeLa [1] was inactive.

`CC[C@@]1(O)C(=O)OCc2c1cc1n(c2=O)Cc2cc3ccccc3nc2-1`: the inhibition result in [2] was “inactive”. Further, the inhibition result in [3] is “Active”.

Consider `Cc1nc2ccc(NC(=O)Nc3ccc(Br)cc3)cc2nc1C`, for which the outcome with HeLa [1] and with HeLa [4] was inactive.

`O=C(Nc1ccc(Br)cc1)Nc1ccc2nc(-c3ccco3)c(-c3ccco3)nc2c1`: the result (in the experiment on HeLa [1]; in experiment [9]; in the experiment on HeLa [10]) was Active. Also, the result (in experiment [5]; with HeLa [4]; in experiment [8]) was inactive. For the same compound, the Activity result with HeLa [6] was “Dose-dependent effect”; with HeLa [7], “tde”. For the compound `CN(C)CC[C@H](CSc1ccccc1)Nc1ccc(S(=O)(=O)NC(=O)c2ccc(N3CCN(Cc4ccccc4-c4ccc(Cl)cc4)CC3)cc2)cc1[N+](=O)[O-]`, the outcome in the experiment on HeLa [11] was inactive. `O=C(Nc1ccc(Br)cc1)Nc1ccc2nc(-c3cccs3)c(-c3cccs3)nc2c1`: in the experiment on HeLa [1], the result was inactive.
